ChEMBL document CHEMBL4689842, “EUbOPEN Chemogenomics Library wave 1” (2021)
“And” between values parts separate entries of the source, which are not always exact repeats. Identical values can stand only once.

How the values were obtained:
Format in all cases: toxicity, cell-based
Fibroblast [1] = assay: Incucyte cell viability with human fibroblast; details: 10 µM, compound concentration 10 uM; note: filed as whole numbers so only -1 and 0 and 1 occur
HEK-293T [2] = assay: Incucyte cell viability with HEK293T; details: human, 10 µM, compound concentration 10 uM; note: filed as whole numbers so only -1 and 0 and 1 occur
Fibroblast [3] = assay: Multiplex assay against human fibroblast; details: 10 µM, compound concentration 10 uM
In short: (§1)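 At seeding, live cells were stained with Hoechst33342, BioTracker Green Microtubule Cytoskeleton Dye, MitoTracker Red and Annexin V Alexa Fluor 680. After compound addition they were imaged on a CQ1 microscope at 37°C and 5% CO2, and CellPathfinder machine-learning gating sorted them into Hoechst high-intensity objects or normal cells, with normal cells further split into healthy, pyknosed or fragmented nuclei and pyknosed cells into mitotic or apoptotic. Tubulin, mitochondrial-mass and membrane-permeability phenotypes are given as per cents of cells with healthy nuclei.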

HEK-293T [4] = assay: Multiplex assay against HEK293T; details: human, 10 µM, compound concentration 10 uM; in short: as §1;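 for Population Tubulin-Different-Phenotype (%): share of the cells with healthy nuclei that show this phenotype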
U2OS [5] = assay: Multiplex assay against U2OS; details: human, 10 µM, compound concentration 10 uM; in short: as §1
U2OS [6] = assay: Incucyte cell viability with U2OS; details: human, 10 µM, compound concentration 10 uM; note: filed as whole numbers so only -1 and 0 and 1 occur
[7] = 0 h, replicate number 2, timepoint 0 hours
[8] = 6 h, replicate number 1, timepoint 6 hours
[9] = 6 h, replicate number 2, timepoint 6 hours
[10] = 12 h, replicate number 1, timepoint 12 hours
[11] = 18 h, replicate number 1, timepoint 18 hours
[12] = 24 h, replicate number 1, timepoint 24 hours
[13] = 0 h, replicate number 1, timepoint 0 hours

C[C@@H]1CN(c2cc(-c3nn(C)c4ccc(OC5(C)CC5)cc34)ncn2)C[C@H](C)O1 [MLi-2-NC]
Growth Rate (Fibroblast [1]; [7]): 0 | Growth Rate (Fibroblast [1]; [8]): 0 | Growth Rate (Fibroblast [1]; [9]): 1 | Growth Rate (Fibroblast [1]; [10]): 1 | Growth Rate (Fibroblast [1]; [11]): 0 | Growth Rate (Fibroblast [1]; [12]): 0 | Growth Rate (HEK-293T [2]; [13]): 0 | Growth Rate (HEK-293T [2]; [8]): 1 | Growth Rate (HEK-293T [2]; [9]): 0 | Growth Rate (HEK-293T [2]; [10]): 0 | Growth Rate (HEK-293T [2]; [11]): 0 | Growth Rate (HEK-293T [2]; [12]): 0 | Population Apoptotic (%) (Fibroblast [3]; 12 h, replicate 1): 65% and 70% | Population Fragmented Nuclei (%) (Fibroblast [3]; 12 h, replicate 1): 24% and 21% | Population Healthy Nuclei (%) (Fibroblast [3]; 12 h, replicate 1): 59% and 61% | Population Hoechst High Intensity Objects (%) (Fibroblast [3]; 12 h, replicate 1): 9% and 12% | Population Mitochondria Different-Phenotype (%) (Fibroblast [3]; 12 h, replicate 1): 3% | Population Mitotic Cells (%) (Fibroblast [3]; 12 h, replicate 1): 34% and 29% | Population Normal (%) (Fibroblast [3]; 12 h, replicate 1): 90% and 87% | Population Pyknosed Nuclei (%) (Fibroblast [3]; 12 h, replicate 1): 16% | Total Cell Count (Fibroblast [3]; 12 h, replicate 1): 234 and 261 | Population Apoptotic (%) (Fibroblast [3]; 12 h, replicate 2): 42% and 50% | Population Fragmented Nuclei (%) (Fibroblast [3]; 12 h, replicate 2): 44% and 53% | Population Healthy Nuclei (%) (Fibroblast [3]; 12 h, replicate 2): 36% and 42% | Population Hoechst High Intensity Objects (%) (Fibroblast [3]; 12 h, replicate 2): 32% and 43% | Population Membrane Permeable-Phenotype (%) (Fibroblast [3]; 12 h, replicate 2): 21% and 15% | Population Mitochondria Different-Phenotype (%) (Fibroblast [3]; 12 h, replicate 2): 7% and 10% | Population Mitotic Cells (%) (Fibroblast [3]; 12 h, replicate 2): 57% and 50% | Population Normal (%) (Fibroblast [3]; 12 h, replicate 2): 67% and 56% | Population Tubulin-Different-Phenotype (%) (Fibroblast [3]; 12 h, replicate 2): 21% and 20% | Total Cell Count (Fibroblast [3]; 12 h, replicate 2): 56 and 83 | Population Apoptotic (%) (Fibroblast [3]; 24 h, replicate 1): 45% and 61% | Population Fragmented Nuclei (%) (Fibroblast [3]; 24 h, replicate 1): 25% and 27% | Population Healthy Nuclei (%) (Fibroblast [3]; 24 h, replicate 1): 59% and 56% | Population Hoechst High Intensity Objects (%) (Fibroblast [3]; 24 h, replicate 1): 12% and 11% | Population Membrane Permeable-Phenotype (%) (Fibroblast [3]; 24 h, replicate 1): 9% and 7% | Population Mitochondria Different-Phenotype (%) (Fibroblast [3]; 24 h, replicate 1): 3% and 9% | Population Mitotic Cells (%) (Fibroblast [3]; 24 h, replicate 1): 54% and 38% | Population Normal (%) (Fibroblast [3]; 24 h, replicate 1): 87% and 88% | Population Pyknosed Nuclei (%) (Fibroblast [3]; 24 h, replicate 1): 14% and 16% | Population Tubulin-Different-Phenotype (%) (Fibroblast [3]; 24 h, replicate 1): 8% and 22% | Total Cell Count (Fibroblast [3]; 24 h, replicate 1): 282 and 230 | Population Apoptotic (%) (Fibroblast [3]; 24 h, replicate 2): 62% and 50% | Population Fragmented Nuclei (%) (Fibroblast [3]; 24 h, replicate 2): 53% and 63% | Population Healthy Nuclei (%) (Fibroblast [3]; 24 h, replicate 2): 21% and 28% | Population Hoechst High Intensity Objects (%) (Fibroblast [3]; 24 h, replicate 2): 33% and 34% | Population Membrane Permeable-Phenotype (%) (Fibroblast [3]; 24 h, replicate 2): 42% and 23% | Population Mitotic Cells (%) (Fibroblast [3]; 24 h, replicate 2): 37% and 50% | Population Normal (%) (Fibroblast [3]; 24 h, replicate 2): 66% and 65% | Population Tubulin-Different-Phenotype (%) (Fibroblast [3]; 24 h, replicate 2): 42% and 30% | Total Cell Count (Fibroblast [3]; 24 h, replicate 2): 48 and 70 | Population Apoptotic (%) (HEK-293T [4]; 12 h, replicate 1): 9% and 22% | Population Fragmented Nuclei (%) (HEK-293T [4]; 12 h, replicate 1): 18% and 14% | Population Healthy Nuclei (%) (HEK-293T [4]; 12 h, replicate 1): 55% and 62% | Population Hoechst High Intensity Objects (%) (HEK-293T [4]; 12 h, replicate 1): 10% and 16% | Population Membrane Permeable-Phenotype (%) (HEK-293T [4]; 12 h, replicate 1): 4% and 3% | Population Mitochondria Different-Phenotype (%) (HEK-293T [4]; 12 h, replicate 1): 5% and 6% | Population Mitotic Cells (%) (HEK-293T [4]; 12 h, replicate 1): 90% and 77% | Population Normal (%) (HEK-293T [4]; 12 h, replicate 1): 89% and 83% | Population Pyknosed Nuclei (%) (HEK-293T [4]; 12 h, replicate 1): 25% and 23% | Total Cell Count (HEK-293T [4]; 12 h, replicate 1): 441 and 673 | Population Apoptotic (%) (HEK-293T [4]; 12 h, replicate 2): 6% and 12% | Population Fragmented Nuclei (%) (HEK-293T [4]; 12 h, replicate 2): 7% and 4% | Population Healthy Nuclei (%) (HEK-293T [4]; 12 h, replicate 2): 87% and 89% | Population Hoechst High Intensity Objects (%) (HEK-293T [4]; 12 h, replicate 2): 2% and 3% | Population Membrane Permeable-Phenotype (%) (HEK-293T [4]; 12 h, replicate 2): 2% | Population Mitochondria Different-Phenotype (%) (HEK-293T [4]; 12 h, replicate 2): 8% and 14% | Population Mitotic Cells (%) (HEK-293T [4]; 12 h, replicate 2): 93% and 87% | Population Normal (%) (HEK-293T [4]; 12 h, replicate 2): 97% and 96% | Population Pyknosed Nuclei (%) (HEK-293T [4]; 12 h, replicate 2): 4% and 6% | Population Tubulin-Different-Phenotype (%) (HEK-293T [4]; 12 h, replicate 2): 5% and 14% | Total Cell Count (HEK-293T [4]; 12 h, replicate 2): 1849 and 1412 | Population Apoptotic (%) (HEK-293T [4]; 24 h, replicate 1): 11% and 25% | Population Fragmented Nuclei (%) (HEK-293T [4]; 24 h, replicate 1): 16% and 12% | Population Healthy Nuclei (%) (HEK-293T [4]; 24 h, replicate 1): 72% and 75% | Population Hoechst High Intensity Objects (%) (HEK-293T [4]; 24 h, replicate 1): 6% and 11% | Population Membrane Permeable-Phenotype (%) (HEK-293T [4]; 24 h, replicate 1): 3% | Population Mitochondria Different-Phenotype (%) (HEK-293T [4]; 24 h, replicate 1): 1% and 5% | Population Mitotic Cells (%) (HEK-293T [4]; 24 h, replicate 1): 88% and 74% | Population Normal (%) (HEK-293T [4]; 24 h, replicate 1): 93% and 88% | Population Pyknosed Nuclei (%) (HEK-293T [4]; 24 h, replicate 1): 10% and 12% | Total Cell Count (HEK-293T [4]; 24 h, replicate 1): 505 and 711 | Population Apoptotic (%) (HEK-293T [4]; 24 h, replicate 2): 3% and 7% | Population Fragmented Nuclei (%) (HEK-293T [4]; 24 h, replicate 2): 24% and 13% | Population Healthy Nuclei (%) (HEK-293T [4]; 24 h, replicate 2): 73% and 83% | Population Hoechst High Intensity Objects (%) (HEK-293T [4]; 24 h, replicate 2): 2% and 4% | Population Membrane Permeable-Phenotype (%) (HEK-293T [4]; 24 h, replicate 2): 5% | Population Mitochondria Different-Phenotype (%) (HEK-293T [4]; 24 h, replicate 2): 2% and 4% | Population Mitotic Cells (%) (HEK-293T [4]; 24 h, replicate 2): 96% and 92% | Population Normal (%) (HEK-293T [4]; 24 h, replicate 2): 97% and 95% | Population Pyknosed Nuclei (%) (HEK-293T [4]; 24 h, replicate 2): 1% and 3% | Total Cell Count (HEK-293T [4]; 24 h, replicate 2): 3187 and 2081 | Population Apoptotic (%) (U2OS [5]; 12 h, replicate 1): 80% and 54% | Population Fragmented Nuclei (%) (U2OS [5]; 12 h, replicate 1): 2% | Population Healthy Nuclei (%) (U2OS [5]; 12 h, replicate 1): 93% and 87% | Population Hoechst High Intensity Objects (%) (U2OS [5]; 12 h, replicate 1): 4% and 5% | Population Membrane Permeable-Phenotype (%) (U2OS [5]; 12 h, replicate 1): 19% and 9% | Population Mitochondria Different-Phenotype (%) (U2OS [5]; 12 h, replicate 1): 14% and 30% | Population Mitotic Cells (%) (U2OS [5]; 12 h, replicate 1): 20% and 45% | Population Normal (%) (U2OS [5]; 12 h, replicate 1): 95% and 94% | Population Pyknosed Nuclei (%) (U2OS [5]; 12 h, replicate 1): 3% and 7% | Population Tubulin-Different-Phenotype (%) (U2OS [5]; 12 h, replicate 1): 16% and 29% | Total Cell Count (U2OS [5]; 12 h, replicate 1): 165 and 347 | Population Apoptotic (%) (U2OS [5]; 12 h, replicate 2): 50% and 40% | Population Fragmented Nuclei (%) (U2OS [5]; 12 h, replicate 2): 5% and 7% | Population Healthy Nuclei (%) (U2OS [5]; 12 h, replicate 2): 91% and 88% | Population Hoechst High Intensity Objects (%) (U2OS [5]; 12 h, replicate 2): 9% and 15% | Population Membrane Permeable-Phenotype (%) (U2OS [5]; 12 h, replicate 2): 14% and 7% | Population Mitochondria Different-Phenotype (%) (U2OS [5]; 12 h, replicate 2): 21% and 26% | Population Mitotic Cells (%) (U2OS [5]; 12 h, replicate 2): 50% and 60% | Population Normal (%) (U2OS [5]; 12 h, replicate 2): 90% and 84% | Population Tubulin-Different-Phenotype (%) (U2OS [5]; 12 h, replicate 2): 14% and 41% | Total Cell Count (U2OS [5]; 12 h, replicate 2): 153 and 242 | Population Apoptotic (%) (U2OS [5]; 24 h, replicate 1): 44% and 50% | Population Healthy Nuclei (%) (U2OS [5]; 24 h, replicate 1): 92% | Population Hoechst High Intensity Objects (%) (U2OS [5]; 24 h, replicate 1): 1% | Population Membrane Permeable-Phenotype (%) (U2OS [5]; 24 h, replicate 1): 10% and 3% | Population Mitochondria Different-Phenotype (%) (U2OS [5]; 24 h, replicate 1): 16% and 21% | Population Mitotic Cells (%) (U2OS [5]; 24 h, replicate 1): 55% and 50% | Population Normal (%) (U2OS [5]; 24 h, replicate 1): 98% | Population Tubulin-Different-Phenotype (%) (U2OS [5]; 24 h, replicate 1): 16% and 32% | Total Cell Count (U2OS [5]; 24 h, replicate 1): 226 and 387 | Population Fragmented Nuclei (%) (U2OS [5]; 24 h, replicate 2): 4% and 3% | Population Healthy Nuclei (%) (U2OS [5]; 24 h, replicate 2): 90% and 93% | Population Hoechst High Intensity Objects (%) (U2OS [5]; 24 h, replicate 2): 11% and 4% | Population Membrane Permeable-Phenotype (%) (U2OS [5]; 24 h, replicate 2): 12% and 8% | Population Mitochondria Different-Phenotype (%) (U2OS [5]; 24 h, replicate 2): 27% and 18% | Population Normal (%) (U2OS [5]; 24 h, replicate 2): 88% and 95% | Population Pyknosed Nuclei (%) (U2OS [5]; 24 h, replicate 2): 4% and 3% | Population Tubulin-Different-Phenotype (%) (U2OS [5]; 24 h, replicate 2): 18% and 37% | Total Cell Count (U2OS [5]; 24 h, replicate 2): 183 and 245 | Growth Rate (U2OS [6]; [13]): 1 | Growth Rate (U2OS [6]; [7]): 0 | Growth Rate (U2OS [6]; [8]): 1 | Growth Rate (U2OS [6]; [10]): 1 | Growth Rate (U2OS [6]; [11]): 0 | Growth Rate (U2OS [6]; 18 h, replicate number 2, timepoint 18 hours): 1 | Growth Rate (U2OS [6]; [12]): 0 | Growth Rate (U2OS [6]; 24 h, replicate number 2, timepoint 24 hours): 1
